Results reported in ChEMBL document CHEMBL1140055, “Mixed-lineage kinase 1 and mixed-lineage kinase 3 subtype-selective dihydronaphthyl[3,4-a]pyrrolo[3,4-c]carbazole-5-ones: optimization, mixed-lineage kinase 1 crystallography, and oral in vivo activity in 1-methyl-4-phenyltetrahydropyridine models” (J Med Chem, 2008).
Each block holds one compound with its values, some of them ahead of it. The source made the active and inactive calls. The calls are words filed in the database; no cut-off is given here.

Key:
[1] = target: Vascular endothelial growth factor receptor 1 (Homo sapiens, UniProt P17948); assay: Inhibition of human VEGFR1 expressed in baculovirus insect cell system
Vascular endothelial growth factor receptor 1, sequence (P17948 whole entry): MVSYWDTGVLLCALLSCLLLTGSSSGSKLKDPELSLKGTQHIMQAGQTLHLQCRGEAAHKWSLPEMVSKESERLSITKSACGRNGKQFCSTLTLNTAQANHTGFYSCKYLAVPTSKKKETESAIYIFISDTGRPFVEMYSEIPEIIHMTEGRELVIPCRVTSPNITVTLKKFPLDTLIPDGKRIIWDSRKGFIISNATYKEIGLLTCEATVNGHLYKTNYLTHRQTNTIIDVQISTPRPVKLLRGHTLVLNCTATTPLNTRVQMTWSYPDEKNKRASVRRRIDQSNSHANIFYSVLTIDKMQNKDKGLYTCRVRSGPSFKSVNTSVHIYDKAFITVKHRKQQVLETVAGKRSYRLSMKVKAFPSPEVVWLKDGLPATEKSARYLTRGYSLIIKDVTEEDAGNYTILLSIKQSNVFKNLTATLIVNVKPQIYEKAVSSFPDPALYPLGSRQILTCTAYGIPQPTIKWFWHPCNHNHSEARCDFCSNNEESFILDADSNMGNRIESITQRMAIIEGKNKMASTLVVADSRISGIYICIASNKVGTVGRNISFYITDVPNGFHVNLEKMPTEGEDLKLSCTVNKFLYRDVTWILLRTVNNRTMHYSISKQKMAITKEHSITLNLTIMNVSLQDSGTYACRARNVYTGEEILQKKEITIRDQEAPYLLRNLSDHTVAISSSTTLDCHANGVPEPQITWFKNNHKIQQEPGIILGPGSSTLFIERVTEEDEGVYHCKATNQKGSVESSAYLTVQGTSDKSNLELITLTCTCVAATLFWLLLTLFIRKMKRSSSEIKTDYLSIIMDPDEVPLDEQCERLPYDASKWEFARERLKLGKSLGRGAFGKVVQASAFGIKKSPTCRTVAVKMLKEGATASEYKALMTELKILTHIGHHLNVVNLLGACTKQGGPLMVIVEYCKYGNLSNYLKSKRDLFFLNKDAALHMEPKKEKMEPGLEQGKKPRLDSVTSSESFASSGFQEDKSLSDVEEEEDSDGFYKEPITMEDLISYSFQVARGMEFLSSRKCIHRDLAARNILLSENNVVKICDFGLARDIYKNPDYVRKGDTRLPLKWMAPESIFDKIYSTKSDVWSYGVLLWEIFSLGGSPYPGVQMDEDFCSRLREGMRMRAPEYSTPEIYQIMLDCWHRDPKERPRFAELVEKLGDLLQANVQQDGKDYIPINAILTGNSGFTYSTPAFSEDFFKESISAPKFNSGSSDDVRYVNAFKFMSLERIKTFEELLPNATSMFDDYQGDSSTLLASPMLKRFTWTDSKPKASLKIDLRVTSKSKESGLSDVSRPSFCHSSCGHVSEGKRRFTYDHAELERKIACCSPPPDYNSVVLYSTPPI

[2] = test system: Mus musculus; assay: Inhibition of MPTP-induced increase in pMKK4 levels in mouse at 1 mg/kg, sc administered 2 hrs before MPTP challenge followed by 10 mg/kg, sc 2 hrs after MPTP challenge
[3] = test system: SH-SY5Y; assay: Neuroprotective activity against human SH-SY5Y cells assessed as inhibition of MPP+-induced cell death; type: functional, cell-based
[4] = target: Vascular endothelial growth factor receptor 3 (Homo sapiens, UniProt P35916); assay: Inhibition of human VEGFR3 expressed in baculovirus insect cell system
[5] = target: Vascular endothelial growth factor receptor 2 (Homo sapiens, UniProt P35968); assay: Inhibition of human VEGFR2 expressed in baculovirus insect cell system
Vascular endothelial growth factor receptor 2, sequence (P35968 whole entry, the tested form may be a part): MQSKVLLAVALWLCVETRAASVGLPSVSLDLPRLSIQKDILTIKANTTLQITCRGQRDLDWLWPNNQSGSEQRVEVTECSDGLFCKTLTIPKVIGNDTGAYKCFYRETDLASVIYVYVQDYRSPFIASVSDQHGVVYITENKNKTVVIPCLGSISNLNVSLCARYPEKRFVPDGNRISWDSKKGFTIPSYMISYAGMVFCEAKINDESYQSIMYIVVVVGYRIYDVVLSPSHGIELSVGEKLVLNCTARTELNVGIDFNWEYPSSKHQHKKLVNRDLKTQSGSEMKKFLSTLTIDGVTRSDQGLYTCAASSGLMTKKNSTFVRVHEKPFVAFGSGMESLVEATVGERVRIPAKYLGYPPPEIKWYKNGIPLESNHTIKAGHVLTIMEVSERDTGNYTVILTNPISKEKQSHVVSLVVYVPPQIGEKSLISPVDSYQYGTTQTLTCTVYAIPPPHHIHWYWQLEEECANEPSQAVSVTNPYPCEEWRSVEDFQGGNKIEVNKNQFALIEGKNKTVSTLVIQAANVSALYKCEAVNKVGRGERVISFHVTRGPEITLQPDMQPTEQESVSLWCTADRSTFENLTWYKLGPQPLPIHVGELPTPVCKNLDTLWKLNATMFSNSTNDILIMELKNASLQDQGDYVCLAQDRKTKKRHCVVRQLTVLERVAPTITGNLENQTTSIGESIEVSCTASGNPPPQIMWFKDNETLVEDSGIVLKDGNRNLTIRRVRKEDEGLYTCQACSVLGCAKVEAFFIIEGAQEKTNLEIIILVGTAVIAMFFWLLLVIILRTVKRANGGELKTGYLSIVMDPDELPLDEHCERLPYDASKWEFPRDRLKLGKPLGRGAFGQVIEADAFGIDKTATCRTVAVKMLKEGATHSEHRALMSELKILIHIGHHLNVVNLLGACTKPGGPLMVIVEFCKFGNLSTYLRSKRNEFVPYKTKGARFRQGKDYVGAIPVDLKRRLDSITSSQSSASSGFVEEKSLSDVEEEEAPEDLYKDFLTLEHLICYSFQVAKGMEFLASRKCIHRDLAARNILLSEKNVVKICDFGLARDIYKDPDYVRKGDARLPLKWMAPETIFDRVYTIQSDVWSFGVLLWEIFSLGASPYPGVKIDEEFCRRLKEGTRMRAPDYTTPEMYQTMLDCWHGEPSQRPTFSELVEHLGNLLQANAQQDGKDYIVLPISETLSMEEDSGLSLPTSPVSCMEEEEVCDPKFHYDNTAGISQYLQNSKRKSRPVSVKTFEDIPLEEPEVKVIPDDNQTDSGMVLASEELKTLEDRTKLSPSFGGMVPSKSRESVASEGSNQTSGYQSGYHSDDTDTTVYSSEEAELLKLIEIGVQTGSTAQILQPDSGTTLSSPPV

[6] = target: T1, Mitogen-activated protein kinase kinase kinase 11 (Homo sapiens, UniProt Q16584); assay: Inhibition of GST-fused human MLK3
Method in brief: (§1)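 GST fusions of human MLK kinase domains from baculovirus (50 ng MLK1_KD, 150 ng MLK2_KD/LZ, 100 ng MLK3_KD), substrate 500 µg/mL myelin basic protein. Buffer 20 mM Hepes pH 7.2, 5 mM EGTA, 15 mM MgCl2, 1 mM DTT, 25 mM β-glycerophosphate, 0.1% BSA, 2% DMSO.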
Target sequence in this assay (Q16584 whole entry, the tested form may be a part): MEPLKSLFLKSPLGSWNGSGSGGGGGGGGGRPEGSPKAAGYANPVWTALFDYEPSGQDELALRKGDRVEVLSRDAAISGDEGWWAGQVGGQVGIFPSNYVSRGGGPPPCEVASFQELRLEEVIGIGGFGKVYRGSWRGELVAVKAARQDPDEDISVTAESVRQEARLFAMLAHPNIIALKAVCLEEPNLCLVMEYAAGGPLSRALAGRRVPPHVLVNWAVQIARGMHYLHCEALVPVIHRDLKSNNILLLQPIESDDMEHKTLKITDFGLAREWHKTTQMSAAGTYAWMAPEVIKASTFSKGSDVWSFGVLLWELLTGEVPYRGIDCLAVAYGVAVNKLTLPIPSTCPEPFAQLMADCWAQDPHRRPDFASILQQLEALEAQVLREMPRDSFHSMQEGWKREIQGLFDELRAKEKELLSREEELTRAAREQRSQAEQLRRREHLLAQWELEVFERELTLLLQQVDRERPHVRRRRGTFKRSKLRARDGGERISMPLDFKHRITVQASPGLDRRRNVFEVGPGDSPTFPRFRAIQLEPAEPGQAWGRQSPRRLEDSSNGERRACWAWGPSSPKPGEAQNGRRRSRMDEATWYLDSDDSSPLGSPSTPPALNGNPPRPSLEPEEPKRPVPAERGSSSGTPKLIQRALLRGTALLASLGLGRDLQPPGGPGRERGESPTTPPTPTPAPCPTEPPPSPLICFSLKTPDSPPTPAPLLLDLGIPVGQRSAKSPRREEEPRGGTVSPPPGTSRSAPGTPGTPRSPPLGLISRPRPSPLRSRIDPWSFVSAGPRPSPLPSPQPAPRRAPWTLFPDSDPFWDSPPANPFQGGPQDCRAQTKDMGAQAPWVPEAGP

[7] = target: T2, Mitogen-activated protein kinase kinase kinase 9 (Homo sapiens, UniProt P80192); assay: Inhibition of GST-fused human MLK1 expressed in CHO cells assessed as MKK4 phosphorylation; type: cell-based
Method in brief: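 CHO cells transfected with MLK1 plus dominant-negative MKK4 cDNA; phospho-MKK4 quantified by ELISA; IC50 derived.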
Target sequence in this assay (P80192 whole entry, the tested form may be a part): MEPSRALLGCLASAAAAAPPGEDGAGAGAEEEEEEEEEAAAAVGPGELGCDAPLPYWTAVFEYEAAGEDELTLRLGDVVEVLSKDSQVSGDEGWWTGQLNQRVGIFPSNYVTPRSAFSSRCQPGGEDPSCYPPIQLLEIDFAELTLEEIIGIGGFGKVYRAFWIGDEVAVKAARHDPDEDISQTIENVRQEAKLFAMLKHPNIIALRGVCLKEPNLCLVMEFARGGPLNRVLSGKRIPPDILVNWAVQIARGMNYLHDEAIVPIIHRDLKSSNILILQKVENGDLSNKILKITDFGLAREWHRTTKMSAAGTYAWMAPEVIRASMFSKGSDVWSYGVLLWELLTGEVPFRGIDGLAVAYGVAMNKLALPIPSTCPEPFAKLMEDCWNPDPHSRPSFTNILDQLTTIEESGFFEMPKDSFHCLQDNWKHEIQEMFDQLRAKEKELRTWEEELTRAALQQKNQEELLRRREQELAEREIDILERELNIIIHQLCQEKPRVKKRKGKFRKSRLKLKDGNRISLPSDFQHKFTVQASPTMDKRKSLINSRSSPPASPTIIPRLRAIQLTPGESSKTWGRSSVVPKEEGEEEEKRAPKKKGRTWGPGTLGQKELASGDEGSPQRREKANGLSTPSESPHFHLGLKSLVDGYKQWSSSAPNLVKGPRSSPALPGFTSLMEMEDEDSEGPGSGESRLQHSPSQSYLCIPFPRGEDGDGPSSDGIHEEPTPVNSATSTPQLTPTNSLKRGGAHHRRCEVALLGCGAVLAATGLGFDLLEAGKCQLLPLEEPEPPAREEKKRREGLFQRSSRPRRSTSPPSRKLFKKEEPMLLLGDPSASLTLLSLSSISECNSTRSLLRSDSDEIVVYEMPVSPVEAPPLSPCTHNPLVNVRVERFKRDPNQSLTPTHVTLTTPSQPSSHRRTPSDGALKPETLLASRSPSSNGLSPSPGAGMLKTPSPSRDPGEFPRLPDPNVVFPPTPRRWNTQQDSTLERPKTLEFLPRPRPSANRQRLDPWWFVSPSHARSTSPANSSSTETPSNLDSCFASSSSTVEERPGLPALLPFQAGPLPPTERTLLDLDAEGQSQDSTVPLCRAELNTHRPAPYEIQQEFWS

[8] = target: T1, Mitogen-activated protein kinase kinase kinase 11; assay: Inhibition of GST-fused human MLK3 at 1 uM
Method in brief: (§2)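 Baculovirus-expressed GST fusions of human MLK1 or MLK3 kinase domain (50 ng MLK1, 100 ng MLK3), myelin basic protein substrate at 500 µg/mL.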
Target sequence in this assay (Q16584 whole entry, looked up, the tested form may be a part): as the sequence (Q16584 whole entry, the tested form may be a part) above

[9] = target: T2, Mitogen-activated protein kinase kinase kinase 9; assay: Inhibition of GST-fused human MLK1 at 1 uM; method in brief: as §2
Target sequence in this assay (P80192 whole entry, looked up, the tested form may be a part): as the sequence (P80192 whole entry, the tested form may be a part) above

[10] = target: T2, Mitogen-activated protein kinase kinase kinase 9; assay: Inhibition of GST-fused human MLK1; method in brief: as §1
Target sequence in this assay (P80192 whole entry, the tested form may be a part): as above

[11] = Volume of distribution in Sprague-Dawley rat at 1 mg/kg, iv; type: ADME, organism-based; parameters: dose 1 mg/kg, route intravenous; settings: in vivo
Method in brief: (§3)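 Rat PK: iv dose into lateral tail vein in 3% DMSO/30% solutol/67% PBS; oral gavage in 50% Tween 80/40% propylene carbonate/10% propylene glycol, rats fasted overnight before oral dosing. Serial tail-vein blood at seven times over 6 h into heparinized tubes. Plasma protein-precipitated with acetonitrile, analysed with internal standard by LC-MS/MS. Bioavailability from iv versus po AUCs.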

[12] = Inhibition of human IRK expressed in baculovirus insect cell system
[13] = Clearance in Sprague-Dawley rat at 1 mg/kg, iv; type: ADME, organism-based; parameters: dose 1 mg/kg, route intravenous; settings: in vivo; method in brief: as §3
[14] = target: High affinity nerve growth factor receptor (Homo sapiens, UniProt P04629); assay: Inhibition of human TrkA expressed in baculovirus insect cell system
[15] = test system: Mus musculus; assay: Neuroprotective activity against MPTP-induced loss of striatal dopamine markers in po dosed mouse administered twice daily; type: functional, organism-based
Method in brief: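 Mouse MPTP neurotoxicity: low dose 20 mg/kg sc, assessing striatal DA terminals by GBR-12935 binding; high dose 40 mg/kg sc, assessing striatal DA markers and substantia nigra cell bodies by TH immunoreactivity. Test compounds given orally, q.d. or b.i.d.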

[16] = Cmax in Sprague-Dawley rat at 5 mg/kg, po; type: ADME, organism-based; parameters: dose 5 mg/kg, route oral; settings: in vivo; method in brief: as §3
[17] = Plasma concentration in mouse at 6.7 mg/kg, po administered 2 hrs before MPTP challenge followed by 40 mg/kg, sc 2 hrs after MPTP challenge; type: ADME, organism-based; settings: other: po followed by sc
Method in brief: (§4)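 Mice dosed orally at 6.7 mg/kg 2 h before and 2 h after MPTP (40 mg/kg sc). Substantia nigra dissected 2 h after second dose; pMKK4 measured by immunoblot against treated and control groups. Plasma drug levels taken 2 h after dosing (4 h post-MPTP).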

[18] = target: Mitogen-activated protein kinase kinase kinase 10 (Homo sapiens, UniProt Q02779); assay: Inhibition of human MLK2 expressed in baculovirus insect cell system
Method in brief: as §1, with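 “DMSO. […] 15 min at 37 °C, TCA precipitation, scintillation counting. IC50 by variable-slope sigmoidal fit, average of duplicates within 20%.” for “DMSO.”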

[19] = target: Tyrosine-protein kinase Fyn (Homo sapiens, UniProt P06241); assay: Inhibition of human Fyn kinase expressed in baculovirus insect cell system
[20] = target: Fibroblast growth factor receptor 1 (Homo sapiens, UniProt P11362); assay: Inhibition of human FGFR1 expressed in baculovirus insect cell system
[21] = Half life in Sprague-Dawley rat at 1 mg/kg, iv; type: ADME, organism-based; parameters: dose 1 mg/kg, route intravenous; settings: in vivo; method in brief: as §3
[22] = target: T3, Dual specificity mitogen-activated protein kinase kinase 4 (Homo sapiens, UniProt P45985); assay: Inhibition of human MKK4/7 expressed in baculovirus insect cell system
T3 sequence (P45985 whole entry): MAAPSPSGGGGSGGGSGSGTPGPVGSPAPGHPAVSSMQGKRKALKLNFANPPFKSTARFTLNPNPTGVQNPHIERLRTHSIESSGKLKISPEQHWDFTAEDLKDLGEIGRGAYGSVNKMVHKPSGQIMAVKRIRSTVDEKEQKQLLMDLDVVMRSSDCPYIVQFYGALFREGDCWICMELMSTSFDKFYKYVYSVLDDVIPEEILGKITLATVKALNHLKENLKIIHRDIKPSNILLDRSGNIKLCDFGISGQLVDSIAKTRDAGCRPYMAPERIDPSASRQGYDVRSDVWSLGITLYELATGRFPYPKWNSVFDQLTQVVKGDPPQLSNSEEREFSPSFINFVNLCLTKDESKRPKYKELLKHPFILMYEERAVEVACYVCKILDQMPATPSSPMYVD

[23] = AUC in Sprague-Dawley rat at 5 mg/kg, po; type: ADME, organism-based; parameters: dose 5 mg/kg, route oral; settings: plasma
Method in brief: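 Rats were fasted overnight, then dosed by oral gavage in 50% Tween 80, 40% propylene carbonate and 10% propylene glycol. Serial heparinized blood samples were taken from the lateral tail vein at seven times over 6 h. Plasma was deproteinized with acetonitrile and analysed for drug against an internal standard by LC-MS/MS.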

[24] = AUC in Sprague-Dawley rat at 1 mg/kg, iv; type: ADME, organism-based; parameters: dose 1 mg/kg, route intravenous; settings: plasma
Method in brief: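 Single intravenous dose into the lateral tail vein in 3% DMSO, 30% solutol and 67% phosphate-buffered saline. Serial heparinized blood samples were taken from the lateral tail vein at seven times over 6 h. Plasma was separated by centrifugation, deproteinized with acetonitrile and analysed for drug against an internal standard by LC-MS/MS.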

[25] = target: c-Jun N-terminal kinase, JNK (Homo sapiens, UniProt P45983+P53779+P45984); assay: Inhibition of human JNK expressed in baculovirus insect cell system
[26] = target: Serine/threonine-protein kinase Chk1/2 (Homo sapiens, UniProt O96017+O14757); assay: Inhibition of human CHK1/2 expressed in baculovirus insect cell system
[27] = target: Cyclin-dependent kinase; assay: Inhibition of human CDK expressed in baculovirus insect cell system
[28] = target: Protein kinase C (PKC); assay: Inhibition of human PKC expressed in baculovirus insect cell system
[29] = Half life in Sprague-Dawley rat at 5 mg/kg, po; type: ADME, organism-based; parameters: dose 5 mg/kg, route oral; settings: in vivo; method in brief: as §3
[30] = Oral bioavailability in Sprague-Dawley rat at 5 mg/kg; type: ADME, organism-based; settings: in vivo; method in brief: as §3
[31] = Metabolic stability in rat liver S9 fraction after 2 hrs in presence of NADPH; type: ADME, subcellular; settings: read-out: Stability
Method in brief: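 Incubated 2 h in rat liver S9 preparation with NADPH; percent parent remaining reported.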

[32] = test system: Mus musculus; assay: Inhibition of MPTP-induced increase in pMKK4 levels in mouse at 6.7 mg/kg, po administered 2 hrs before MPTP challenge followed by 40 mg/kg, sc 2 hrs after MPTP challenge; type: functional; parameters: Activity: scale not given: the % may be the effect or the level left; method in brief: as §4
[33] = target: Mitogen-activated protein kinase 14 (Homo sapiens, UniProt Q16539); assay: Inhibition of human P38alpha expressed in baculovirus insect cell system

Structure (SMILES): CCSCc1ccc2c(c1)c1c3c(c4c5cc(CSCC)ccc5n5c4c1n2[C@H]1C[C@](O)(C(=O)OC)[C@]5(C)O1)CNC3=O [CEP-1347]
- IC50 [1]: 209 nM
- inhibition (INH) [2]: 45%
- IC50 [3]: 5.3 nM
- IC50 [4]: 39 nM
- IC50 [5]: 43 nM
- IC50 [6]: 64 nM
- IC50 [7]: 72 nM

Structure (SMILES): COc1ccc2c(c1)CCc1c-2c2c(c3c1[nH]c1ccccc13)CNC2=O
- IC50 [10]: 188 nM
- IC50 [6]: 274 nM

Structure (SMILES): O=C1NCc2c1c1c(c3[nH]c4ccccc4c23)CCc2cc(O)ccc2-1
- inhibition [8]: 0%
- inhibition [9]: 9%

Structure (SMILES): CC(C)Oc1ccc2c(c1)CCc1c-2c2c(c3c4ccccc4n(CCO)c13)CNC2=O
- IC50 [1]: > 10000 nM
- Vd [11]: 2 L/kg
- IC50 [12]: > 10000 nM
- clearance [13]: 28 mL/min/kg
- IC50 [3]: 43 nM
- IC50 [4]: 2460 nM
- IC50 [14]: 1050 nM
- Activity [15]: Active
- Cmax [16]: 339 ng/mL
- IC50 [5]: 3380 nM
- concentration at 2 h [17]: 580 nM
- IC50 [10]: 26 nM
- IC50 [18]: 1860 nM
- IC50 [6]: 65 nM
- IC50 [19]: 1190 nM
- IC50 [20]: > 10000 nM
- half-life [21]: 48 min
- IC50 [22]: > 3000 nM
- AUC [23]: 1070 ng·h/mL
- AUC [24]: 579 ng·h/mL
- IC50 [25]: > 30000 nM
- IC50 [26]: > 10000 nM
- IC50 [27]: > 10000 nM
- IC50 [7]: 33 nM
- IC50 [28]: > 6000 nM
- half-life [29]: 66 min
- bioavailability [30]: 37%
- remaining at 2 h [31]: 44%
- Activity [32]: 64%
- IC50 [33]: > 10000 nM

Structure (SMILES): CC(C)Oc1ccc2c(c1)CCc1c-2c2c(c3c1[nH]c1ccccc13)CNC2=O
- IC50 [10]: 66 nM
- IC50 [6]: 159 nM
- IC50 [7]: 196 nM

Now from value to compound:

- inhibition [8]: 46%
- inhibition [9]: 58%
Structure (SMILES): N#CCCCOc1ccc2c(c1)CCc1c-2c2c(c3c4ccccc4n(CCO)c13)CNC2=O

- inhibition [8]: 0%
- inhibition [9]: 9%
Structure (SMILES): O=C1NCc2c1c1c(c3c2c2ccccc2n3CCO)CCc2cc(OCCOCc3ccccc3)ccc2-1

- inhibition [8]: 8%
- inhibition [9]: 30%
Structure (SMILES): N#CCOc1ccc2c(c1)CCc1c-2c2c(c3c4ccccc4n(CCO)c13)CNC2=O

- inhibition [9]: 14%
- IC50 [6]: 1000 nM
Structure (SMILES): O=C1NCc2c1c1c(c3c2c2ccccc2n3CCO)CCc2ccccc2-1
